Shown are actives, neighbours in structure and some others; about 1.8% of the full set was active somewhere.
GRK2 inh: compounds blocking aptamer binding on GRK2 – biochemical, human GRK2, bead flow cytometry, HTS, primary screen; Beta-adrenergic receptor kinase 1 (Homo sapiens), P25098; FAM-aptamer displacement from GRK2; inhibition of aptamer binding, % at 10 µM; 330,000 compounds, 0.59% hits;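 active = inhibition of aptamer binding above 40%, roughly 3 SD of noise, on plates passing a quality check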;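 note: median bead fluorescence of bound FAM aptamer so fluorescent compounds give negative values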
Target sequence (P25098 whole entry, looked up): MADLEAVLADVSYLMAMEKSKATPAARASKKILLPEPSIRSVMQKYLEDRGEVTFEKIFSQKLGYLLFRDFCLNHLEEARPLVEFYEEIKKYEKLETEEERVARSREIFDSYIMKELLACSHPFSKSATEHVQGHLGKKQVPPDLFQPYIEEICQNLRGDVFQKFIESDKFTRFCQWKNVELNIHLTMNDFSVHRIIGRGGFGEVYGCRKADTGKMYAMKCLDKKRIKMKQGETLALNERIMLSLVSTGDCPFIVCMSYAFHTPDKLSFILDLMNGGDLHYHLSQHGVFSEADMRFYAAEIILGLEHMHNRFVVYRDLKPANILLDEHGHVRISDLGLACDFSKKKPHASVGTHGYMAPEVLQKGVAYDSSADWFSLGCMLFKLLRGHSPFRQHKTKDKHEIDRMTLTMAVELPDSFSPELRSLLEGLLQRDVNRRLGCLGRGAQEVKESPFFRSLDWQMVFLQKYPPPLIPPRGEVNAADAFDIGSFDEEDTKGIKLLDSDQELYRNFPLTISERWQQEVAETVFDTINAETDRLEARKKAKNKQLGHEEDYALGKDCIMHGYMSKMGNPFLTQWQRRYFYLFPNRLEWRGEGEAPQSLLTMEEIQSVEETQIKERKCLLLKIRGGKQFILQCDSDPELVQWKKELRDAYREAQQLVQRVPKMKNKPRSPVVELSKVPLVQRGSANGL
DDE Tn6 FP inh: inhibitors of Tn6 peptide binding to fibrin DD(E), primary screen, biochemical, fluorescence polarization, human fibrin, Tn6 probe. 370,000 compounds, 0.21% hits. Fibrin DD(E) TRITC-Tn6 fluorescence polarization displacement. inhibition, % at 8.3 µM. AID 720509, 2013. Fibrinogen beta chain (Homo sapiens), P02675;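 active = inhibition above a per-campaign cutoff: mean of compounds within control limits plus 3 SD, cut at about 15% in these data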;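 note: 0% = median of all compound wells on the plate and 100% = blocking peptide control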
CAL PDZ FP-1: CAL PDZ peptide-binding inhibitors, primary screen, biochemical, fluorescence polarization, Cer-tagged CAL PDZ, HTS; inhibition, % at 20 µM; Golgi-associated PDZ and coiled-coil motif-containing protein (Homo sapiens), Q9HD26; purified CAL PDZ, TMR-peptide fluorescence polarization, 1 h; 330,000 compounds, 0.02% hits;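 active = highest replicate inhibition of at least 40%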;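 note: plate controls were DMSO neutral control wells for no effect and unlabeled competitor peptide control wells for full effect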
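Read-out basis: mP drop reported as inhibition | Assay system: Tagged CAL PDZ protein CerCALP, purified | Benchmarks: Unlabelled peptide for full inhibition, DMSO wells as neutral | Schedule: 1 h incubation at room temperature before polarization reading | Buffer or medium: Sodium phosphate/NaCl buffer pH 7.4 with TCEP, IgG, Thesit | Doses: Single point, 20 µM | Measured by: Fluorescence polarization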
ARNT TACC3 PPI: disruptors of ARNT/TACC3 protein interaction, primary screen, biochemical, AlphaScreen, single concentration. Transforming acidic coiled-coil-containing protein 3 (Homo sapiens), Q9Y6A5. AlphaScreen His-ARNT PAS-B/GST-TACC3 binding, luminescence; TACC3 fragment carries E629A point mutation. inhibition, % at 9.99 µM. 390,000 compounds, 0.66% hits. AID 623870, 2012;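 active = mean inhibition of replicates at least 50% and at least half of replicates each reaching 50%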;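 note: 0% = complete ARNT plus TACC3 wells and 100% = ARNT alone without TACC3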
DDE Tn7 FP inh: inhibitors of Tn7 peptide binding to fibrin DD(E), primary screen, biochemical, fluorescence polarization, human fibrin, Tn7 probe. 370,000 compounds, 0.13% hits. Fibrinogen beta chain (Homo sapiens), P02675. inhibition, % at 8.3 µM. FP displacement of FITC-Tn7 peptide from fibrin DD(E); 0% = median of compound wells per plate;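 active = inhibition above the mean of compounds falling within the control limits plus 3 SD of them, cut at about 14% in these data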;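 note: 0% = plate median of compound wells and 100% = 10 µM Aha-Tn7 peptide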
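Also added: labelled Tn7 tracer, 0.1 µM; Assay system: human fibrin DD(E) protein; Amount: 2 µM fibrin DD(E); Schedule: 10 min compound pre-incubation, 3 h probe incubation at room temperature; Repeats: one replicate per compound; Read-out basis: percent inhibition; Measured by: fluorescence polarization of the labelled Tn7 tracer.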
CAL PDZ FP-2: untagged CAL PDZ binding inhibitors, primary screen, biochemical, fluorescence polarization, HTS. 300,000 compounds, 0.92% hits. AID 602252, 2012. purified CAL PDZ, TMR-peptide fluorescence polarization, 1 h. inhibition, % at 24.9 µM. Golgi-associated PDZ and coiled-coil motif-containing protein (Homo sapiens), Q9HD26;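 active = mean inhibition of at least 30% with at least half of replicates also reaching 30%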;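 note: 0% = DMSO neutral control and 100% = excess unlabeled competitor peptide PRC23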
The depositor's hits bear a star; . = not tested or not shown; + = active, no number.

SMILES | GRK2 inh | DDE Tn6 FP inh | CAL PDZ FP-1 | ARNT TACC3 PPI | DDE Tn7 FP inh | CAL PDZ FP-2
O=C(COC(=O)c1c(F)cccc1F)NCc1ccc2c(c1)OCO2 | 0 | 3 | 0 | 1 | 0 | .
CCN(CCO)c1nc(SC)nc2c1sc1nc(-c3ccco3)c3c(c12)CCC3 | 5 | . | -3 | 20 | . | -5
N#Cc1ccc(NC(=O)NN2CCCCCC2)cc1 | . | -2 | 0 | -2 | 1 | 82*
O=C(COC(=O)c1ccc(NC(=O)C2CC=CCC2C(=O)O)cc1)c1ccccc1 (stereo not drawn) | 13 | 0 | . | 5 | 1 | 67*
O=C(C[C@H]1CC[C@@H]2[C@H](COC[C@H](O)CN2C(=O)c2ccccc2)O1)NCc1cccc(F)c1 | . | . | . | -21 | . | .
CC(CCC(=O)NN)C1CCC2C3CCC4CC(O)CCC4(C)C3CCC12C (stereo not drawn) | . | -5 | -1 | -7 | -2 | -3
Cc1c(C(=O)NCc2ccco2)cccc1[N+](=O)[O-] | 0 | -8 | 0 | . | -3 | -1
COc1cccc2sc(Nc3nc(-c4ccccn4)cs3)nc12 | 1 | . | 1 | 45* | . | -2
O=C(CSc1nnc(-c2ccccn2)o1)Nc1cccc(Cl)c1 | 1 | -2 | 0 | 1 | 3 | -1
COc1cccc(/C=N/NC(=O)Cn2nc(C)c([N+](=O)[O-])c2C)c1O | 0 | 0 | -2 | 65* | -3 | 0
C[C@@H]1CN([C@H](C)CO)C(=O)c2cc(-c3ccc(C#N)cc3)cnc2O[C@H]1CN(C)C(=O)Nc1ccc(F)cc1 | . | . | . | 2 | . | .
CC(=O)N1[C@@H]2c3ccc(/C=C/c4ccccc4)c(=O)n3C[C@H]1[C@H](CO)[C@H]2C(=O)N(C)C | . | . | . | -6 | . | .
COc1ccc(O)c(C2=Nc3ccccc3N=C(c3ccco3)C2)c1 | 0 | 2 | 0 | 53* | 3 | -1
COc1ccc(OC)c(NC(=O)c2ccc(OC3CSC3)cc2)c1 | 0 | -7 | 28 | -1 | -5 | 55*
C[C@@H]1CCCCO[C@H](CN(C)C(=O)Nc2ccc3c(c2)OCO3)[C@H](C)CN([C@@H](C)CO)C(=O)c2cc(NC(=O)CCCN(C)C)ccc2O1 | . | . | . | 45* | . | .
CC1CCC(NC(=O)c2ccc3c(c2)S(=O)(=O)c2ccccc2C3=O)CC1 (stereo not drawn) | 0 | 11 | 43* | 5 | 4 | 4
Cc1cccc(N2CCN(C(=O)c3cccc(S(=O)(=O)N4CCCCC4)c3)CC2)c1C | 6 | 9 | 0 | 5 | 0 | 69*
Brc1ccccc1/C=N/Nc1ccc2ccccc2n1 | 2 | -4 | -2 | 8 | 2 | -4
C[C@H]1CN([C@@H](C)CO)C(=O)c2cc(NS(C)(=O)=O)ccc2O[C@@H]1CN(C)S(=O)(=O)c1ccc(F)cc1 | . | . | . | -1 | . | .
COc1ccc(CNC(=O)CCS(=O)(=O)c2ccc3c(c2)NC(=O)C(C)S3)cc1 (stereo not drawn) | 23 | 0 | -2 | 0 | 0 | 1
COC(=O)CCN(Cc1ccccc1)S(=O)(=O)c1ccccc1Br | 4 | 1 | -1 | -2 | 5 | -4
CCOC(=O)/C(C#N)=C1/SC(CC)C(=O)N1c1ccc(C)cc1 (stereo not drawn) | 4 | 6 | 0 | -29 | 5 | 56*
O=C1CC(=O)N(Cc2ccco2)C(=O)N1 | 89* | -11 | 0 | 2 | -6 | 1
C[C@H]1CN([C@@H](C)CO)C(=O)c2cccc(NC(=O)C3CC3)c2O[C@@H]1CN(C)C | . | . | . | 1 | . | .
COc1ccc(C(=O)/C=C(\C)Nc2ccc(NC(C)=O)cc2)cc1 | 0 | 0 | -1 | -14 | -2 | -4
SMILES | GRK2 inh | DDE Tn6 FP inh | CAL PDZ FP-1 | ARNT TACC3 PPI | DDE Tn7 FP inh | CAL PDZ FP-2
O=C(O)c1cc(O)c2c(c1)[C@@H]([C@H]1c3cc(C(=O)O)cc(O)c3C(=O)c3c(O[C@@H]4O[C@H](CO)[C@@H](O)[C@H](O)[C@H]4O)cccc31)c1cccc(OC3O[C@H](CO)[C@@H](O)[C@H](O)[C@H]3O)c1C2=O (stereo partly drawn) | 97* | -5 | 13 | 5 | 7 | 37*
COC(=O)c1c(N2C(=O)[C@H]3[C@@H](C2=O)[C@]2(C(=O)Nc4c(C)cc(C)cc42)N2CCC[C@@H]32)sc(C)c1C | 0 | -3 | 0 | 3 | 0 | 66*
C#CCOCCOCCOCCNc1nc(N2CCN(C(=O)CCCCCCCCCCNC(=O)[C@@H](CCC(=O)O)n3cc(CCCCCN)nn3)CC2)nc(N2CCN(C(=O)CCCCCCCCCCNC(=O)[C@H]([C@@H](C)CC)n3cc(CCCCCN)nn3)CC2)n1 | 3 | . | -6 | 49* | . | -7
O=C1c2ccccc2CCC12N=NCC2c1ccc(Br)cc1 (stereo not drawn) | 3 | 1 | 0 | 3 | -2 | -4
O=S(=O)(N[C@H](CO)c1ccccc1)c1ccc(Br)cc1F | 23 | 0 | 2 | -4 | -1 | -2
Cc1cccc(NC(=O)NC(=O)c2ccccc2)n1 | 0 | -3 | -3 | -2 | -1 | -14
O=c1c2ccccc2nc(SCc2ccccc2F)n1C1CCCC1 | 1 | -3 | -1 | 47* | 0 | 10
CCCCCNC(=O)c1ccc2c(=O)n(CCCOCC)c(=S)[nH]c2c1 | 0 | -1 | -3 | -15 | -4 | -2
C/C=C/c1ccc([C@H]2[C@@H](CO)N(C(=O)CC)[C@@H]2CNC(=O)CC2CC2)cc1 | . | . | . | -6 | . | .
COC(=O)c1c(NC(=O)CN(C)CC(=O)Nc2ccc(C)cc2)sc2c1CCC(C)C2 (stereo not drawn) | 3 | 2 | 0 | -14 | -10 | 69*
N=c1c2c3c(sc2ncn1Nc1ccccc1)CCC3 | 0 | -3 | . | . | 5 | .
O=C(Nc1nnc(-c2ccco2)o1)c1ccc(N2C(=O)CCC2=O)cc1 | 2 | -2 | 0 | 58* | -1 | 4
CCn1nc(C(=O)NNS(=O)(=O)c2ccc(C)cc2)c2ccccc2c1=O | 0 | -1 | 1 | 68* | 2 | -3
C[C@H](CO)N1C[C@H](C)[C@@H](CN(C)C(=O)Nc2ccccc2F)Oc2cc(-c3ccc(C(=O)N(C)C)cc3)ccc2S1(=O)=O | . | . | . | -5 | . | .
O=C(c1ccccc1)C1N=NCC1c1ccc(Cl)cc1 (stereo not drawn) | . | 4 | -1 | -2 | 8 | 174*

Source: PubChem
